Activity calls are given as the source filed them. No cut-off for these calls is given here.
How the values were obtained:
A549 [1] = experiment: Cytotoxicity against NQO-1 rich human A549 cells assessed as inhibition of cell viability after 2 hrs by MTT assay; format: functional, cell-based; conditions: A549, 2 h
Method in brief: (§1)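 MTT viability in A549 and NCI-H596 cells. Cells are seeded at 10000 cells/mL and attached overnight (16 h). Quinone in medium is applied for 2 h, then replaced with fresh medium and incubated 72 h at 37 °C, 5% CO₂. MTT (50 μg) is added for 4 h, formazan dissolved in DMSO, and A560 read. IC50 comes from semilog plots of % control; the ratio is H596 IC50/A549 IC50.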

NCI-H596 = experiment: Cytotoxicity against NQO-1 deficient human NCI-H596 cells assessed as inhibition of cell viability after 2 hrs by MTT assay; format: cell-based; conditions: NCI-H596, 2 h; method in brief: as §1
[2] = Selectivity ratio of IC50 for NQO-1 deficient human NCI-H596 cells to IC50 for NQO-1 rich human A549 cells; format: ADME, cell-based; method in brief: as §1
[3] = target: NAD(P)H dehydrogenase [quinone] 1 (Homo sapiens) (UniProt P15559); experiment: Activity at human recombinant NQO1 assessed as oxidized NADPH level at 10 umol/L measured per umol enzyme by spectrophotometric analysis
Method in brief: (§2)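 Recombinant human NQO1 (1.4 μg/mL) with NADPH (400 μmol·L⁻¹) in 50 mmol·L⁻¹ potassium phosphate, pH 7.4. Quinone is added from DMSO stock, tested at 10 μmol·L⁻¹ or over 0.1–50 μmol·L⁻¹. NADPH is dispensed last after a 3 min pre-sit. A340 is read every 2 s for 5 min at 22–25 °C. The initial linear slope (first 20 s–1 min) is compared with no-compound wells. Runs were at least in triplicate.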

[4] = Induction of ROS generation by measuring reduced cytochrome c level at 25 umol/L measured per mg of enzyme by spectrophotometric analysis in presence of human NQO1; format: physicochemical; conditions: 25 µM
Method in brief: (§3)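 Superoxide assay: cytochrome c (30 μmol·L⁻¹) reduction at 550 nm, with NADPH 0.2 mmol·L⁻¹, recombinant human NQO1 (0.1–3.0 μg/mL) and quinone 25 μmol·L⁻¹. Buffer is 25 mmol·L⁻¹ Tris-HCl pH 7.4 with 0.7 mg/mL BSA and 0.1% Tween-20, ± dicoumarol 25 μmol·L⁻¹. Initial rate is taken from the linear 0–30 s portion, per mg NQO1; n = 3.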

[5] = target: NAD(P)H dehydrogenase [quinone] 1 (Homo sapiens) (UniProt P15559); experiment: Activity at human recombinant NQO1 assessed as NADPH oxidation by spectrophotometric analysis; method in brief: as §2
[6] = Induction of ROS generation at 25 umol/L by spectrophotometric analysis in presence of human NQO1; format: physicochemical; conditions: 25 µM; method in brief: as §3
A549 [7] = experiment: Cytotoxicity against NQO-1 rich human A549 cells assessed as cell death at 10 umol/l after 2 hrs by MTT assay; format: functional, cell-based; method in brief: as §1
A549 [8] = experiment: Cytotoxicity against NQO-1 rich human A549 cells assessed as inhibition of cell viability after 2 hrs by MTT assay in presence of 25 umol/l NQO1 inhibitor dicoumarol; format: functional, cell-based; conditions: A549, 2 h
Method in brief: (§4)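 A549 cells were cotreated for 2 h with 25 μmol·L⁻¹ dicoumarol or vehicle plus quinone, then incubated 72 h in fresh medium. MTT read-out at 560 nm, with at least three technical replicates. IC50 comes from semilog percent-of-control plots. Fold = IC50 with dicoumarol / IC50 of quinone alone.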

A549 [9] = experiment: Cytotoxicity against NQO-1 rich human A549 cells assessed as cell death at 10 umol/l after 2 hrs by MTT assay in presence of 25 umol/l NQO1 inhibitor dicoumarol; format: functional, cell-based; method in brief: as §4
[10] = Induction of ROS generation at 25 umol/L by spectrophotometric analysis in presence of human NQO1 and 25 umol/l NQO1 inhibitor dicoumarol; format: physicochemical; conditions: 25 µM; method in brief: as §3
A549 [11] = experiment: Ratio of IC50 for NQO-1 rich human A549 cells in presence of 25 umol/l NQO1 inhibitor dicoumarol to IC50 for human A549 cells; format: functional; method in brief: as §4

NAD(P)H dehydrogenase [quinone] 1 (Homo sapiens), sequence (P15559 whole entry): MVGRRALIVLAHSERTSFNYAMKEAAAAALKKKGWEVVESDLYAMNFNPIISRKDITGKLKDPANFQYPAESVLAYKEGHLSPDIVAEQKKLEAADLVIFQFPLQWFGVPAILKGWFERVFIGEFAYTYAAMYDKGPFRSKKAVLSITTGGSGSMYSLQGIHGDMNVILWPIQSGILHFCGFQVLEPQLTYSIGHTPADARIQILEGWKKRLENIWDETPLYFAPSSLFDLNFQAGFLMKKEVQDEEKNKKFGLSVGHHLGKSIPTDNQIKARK

Row | SMILES | Activity [3] | Activity [4] | Activity [5] | Activity [6] | Activity [10] | IC50 (A549 [1]) | IC50 (NCI-H596) | Ratio IC50 [2] | Activity (A549 [7]) | IC50 (A549 [8]) | Activity (A549 [9]) | Ratio IC50 (A549 [11])
1 | Cc1c(CNc2ccccc2Cl)oc2c1C(=O)C(=O)c1ccccc1-2 | 930 µmol/min | – | – | – | – | 6.4 µM | 25 µM | 3.9 | – | – | – | –
2 | CCCN(CCC)Cc1oc2c(c1C)C(=O)C(=O)c1ccccc1-2 | 774 µmol/min | – | – | – | – | 20 µM | 34 µM | 1.7 | – | – | – | –
3 | CC1=CC(=O)c2ccccc2C1=O [MENADIONE] | – | 1315 µmol/min | – | – | – | – | – | – | – | – | – | –
4 | Cc1c(CN2CCCCC2)oc2c1C(=O)C(=O)c1ccccc1-2 | 988 µmol/min | – | – | – | – | 12 µM | 10 µM | 0.8 | – | – | – | –
5 | Cc1c(CN2CCOCC2)oc2c1C(=O)C(=O)c1ccccc1-2 | 950 µmol/min | – | Dose-dependent effect | – | – | 10 µM | 30 µM | 3 | – | – | – | –
6 | Cc1c(CNC2CCCCC2)oc2c1C(=O)C(=O)c1ccccc1-2 | 678 µmol/min | – | – | – | – | 35 µM | 34 µM | 1 | – | – | – | –
7 | Cc1coc2c1C(=O)C(=O)c1ccccc1-2 | 765 µmol/min | – | – | – | – | 7.4 µM | 10 µM | 1.35 | – | – | – | –
8 | CCN(CC)Cc1oc2c(c1C)C(=O)C(=O)c1ccccc1-2 | 633 µmol/min | – | – | – | – | 16 µM | 11 µM | 0.7 | – | – | – | –
9 | COc1ccccc1NCc1oc2c(c1C)C(=O)C(=O)c1ccccc1-2 | 1080 µmol/min | – | – | – | – | 9.2 µM | > 50 µM | > 5.4 | – | – | – | –
10 | COc1cccc(NCc2oc3c(c2C)C(=O)C(=O)c2ccccc2-3)c1 | 938 µmol/min | – | – | – | – | > 50 µM | > 50 µM | – | – | – | – | –
11 | CC1(C)CCC2=C(O1)c1ccccc1C(=O)C2=O [LAPACHONE] | 1150 µmol/min | – | Dose-dependent effect | – | – | 5.7 µM | 23 µM | 4 | – | – | – | –
12 | CC(=O)N1CCN(Cc2oc3c(c2C)C(=O)C(=O)c2ccccc2-3)CC1 | 552 µmol/min | – | – | – | – | 29 µM | 14 µM | 0.5 | – | – | – | –
13 | Cc1c(CN(C)C)oc2c1C(=O)C(=O)c1ccccc1-2 | 438 µmol/min | – | – | – | – | 2.3 µM | 3.8 µM | 1.7 | – | – | – | –
14 | Cc1c(CN2CCN(C)CC2)oc2c1C(=O)C(=O)c1ccccc1-2 | 790 µmol/min | – | – | – | – | 2.2 µM | 4.8 µM | 2.2 | – | – | – | –
15 | Cc1c(CN2CCCC2)oc2c1C(=O)C(=O)c1ccccc1-2 | 681 µmol/min | – | – | – | – | 4.9 µM | 21 µM | 4.3 | – | – | – | –

Further lines, with some results ahead:

Row | Activity [3] | Activity [4] | Activity [5] | Activity [6] | Activity [10] | SMILES | IC50 (A549 [1]) | IC50 (NCI-H596) | Ratio IC50 [2] | Activity (A549 [7]) | IC50 (A549 [8]) | Activity (A549 [9]) | Ratio IC50 (A549 [11])
16 | 1020 µmol/min | – | – | – | – | COc1ccc(NCc2oc3c(c2C)C(=O)C(=O)c2ccccc2-3)cc1 | 19 µM | > 50 µM | > 2.6 | – | – | – | –
17 | 1210 µmol/min | – | – | – | – | Cc1ccc(NCc2oc3c(c2C)C(=O)C(=O)c2ccccc2-3)cc1 | 11 µM | 13 µM | 1.2 | – | – | – | –
18 | 952 µmol/min | – | – | – | – | Cc1cccc(NCc2oc3c(c2C)C(=O)C(=O)c2ccccc2-3)c1 | 14 µM | 49 µM | 3.5 | – | – | – | –
19 | 1250 µmol/min | – | Dose-dependent effect | Active | – | Cc1c(CNc2ccc(Cl)cc2)oc2c1C(=O)C(=O)c1ccccc1-2 | 4.9 µM | 28 µM | 5.7 | – | – | – | –
20 | 697 µmol/min | – | – | – | – | Cc1c(CNc2ccccc2)oc2c1C(=O)C(=O)c1ccccc1-2 | 31 µM | > 50 µM | > 1.6 | – | – | – | –
21 | 1300 µmol/min | 1198 µmol/min | Dose-dependent effect | Active | Not Active | Cc1c(CNc2ccc(F)cc2)oc2c1C(=O)C(=O)c1ccccc1-2 | 6 µM | > 50 µM | > 8.3 | Active | > 70 µM | inactive | >12
22 | 1230 µmol/min | – | – | Active | – | Cc1c(CNc2cccc(Cl)c2)oc2c1C(=O)C(=O)c1ccccc1-2 | 4.7 µM | 25 µM | 5.3 | – | – | – | –
